We go through five molecules from ChEMBL document CHEMBL1145533, “Antimicrobial activities of ceragenins against clinical isolates of resistant Staphylococcus aureus” (2007).

Values after ≈ are worked out from the molar mass of the structure shown. Where only a bound is given, the exact number is not on record here.

Test [1] concerns Staphylococcus aureus. The test can be described thus: Antimicrobial activity against heterogeneous glycopeptide-intermediate Staphylococcus aureus by broth microdilution technique after 24 hrs. The class given is functional. The procedure, abridged:
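CLSI broth microdilution in Mueller-Hinton broth with Mg 12.5 mg/liter and Ca 25 mg/liter. […] MBC determined as well. hVISA isolates were identified by subpopulation analysis.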
(Dilution methods test growth across graded concentrations, often in twofold steps.)

Test [2] relates to Staphylococcus aureus. The test is described as follows: Antimicrobial activity against glycopeptide-intermediate Staphylococcus aureus by broth microdilution technique after 24 hrs. The class given is functional. A digest of the protocol:
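CLSI broth microdilution MIC and MBC in duplicate. Mueller-Hinton broth supplemented with Mg 12.5 mg/liter and Ca 25 mg/liter (Ca 50 mg/liter for daptomycin). Inoculum 5 × 10⁵ CFU/ml, 24 h at 35°C, tested up to 32.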

Test [3] concerns Staphylococcus aureus. The test can be described thus: Bactericidal killing activity against 8 to 9 log10 CFU/ml Staphylococcus aureus Mu50 at 4 times MIC by time-kill curve analysis. Type of test: functional. A digest of the protocol:
(§1)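 Time-kill in triplicate in Mueller-Hinton broth supplemented with Mg 12.5 mg/liter and Ca 25 mg/liter. Agent at 0.5×, 1×, 4× and 10× MIC. Starting inocula 5 × 10⁵ (about 6 log₁₀) or 1 × 10⁸ to 1 × 10⁹ CFU/ml. Samples at 0, 1, 4, 8 and 24 h, serially diluted in cold 0.9% NaCl or filtered to remove carryover. Counted by spiral plating on trypticase soy agar; detection limit 2 log₁₀ CFU/ml. Bactericidal = 99.9% kill.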

Test [4] deals with Staphylococcus aureus. The test can be described thus: Antibacterial activity against Staphylococcus aureus Mu3 assessed as bacterial density after 24 hrs by time-kill curve analysis. The class given is functional. The procedure, abridged: as §1
Test [5] has as its system Staphylococcus aureus. The test is described as follows: Bactericidal killing activity against 6 log10 CFU/ml Staphylococcus aureus Mu3 at MIC by time-kill curve analysis. The class given is functional. A digest of the protocol: as §1
For test [6], the system named is Staphylococcus aureus. The test can be described thus: Bactericidal killing activity against 6 log10 CFU/ml Staphylococcus aureus Mu50 at 4 times MIC by time-kill curve analysis. Type of test: functional. The procedure, abridged: as §1
Test [7] deals with Staphylococcus aureus. The test can be described thus: Bactericidal killing activity against Staphylococcus aureus Mu3 at 10 times MIC. Type of test: functional. A digest of the protocol:
(§2)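 Time-kill in Mueller-Hinton broth with Mg 12.5 mg/liter and Ca 25 mg/liter, run in triplicate. Drug at 0.5×, 1×, 4× and 10× MIC. Starting inocula ~6 log10 CFU/ml (5 × 10⁵ to 10⁶) or 8–9 log10 CFU/ml. Samples taken at 0, 1, 4, 8 and 24 h, diluted in cold 0.9% NaCl (filtered if carryover was possible), then spiral plated. Detection limit 2 log10 CFU/ml. Bactericidal = 99.9% kill.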

The test system of test [8] is Staphylococcus aureus. The test can be described thus: Antibacterial activity against Staphylococcus aureus Mu50 assessed as bacterial density after 24 hrs by time-kill curve analysis. Type of test: functional. A digest of the protocol:
as §2

Test [9] concerns Staphylococcus aureus. The test is described as follows: Bactericidal killing activity against 8 to 9 log10 CFU/ml Staphylococcus aureus Mu3 at MIC by time-kill curve analysis. Type of test: functional. The procedure, abridged:
as §2

Test [10] concerns Staphylococcus aureus. The test can be described thus: Post antibiotic effect on vancomycin-resistant Staphylococcus aureus PA after 0.5 hrs. Type of test: functional, organism-based. The procedure, abridged:
(§3)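 Cultures exposed for 0.5 h at 1×, 2× and 4× MIC, then drug removed by washing, dilution, filtration or inactivation. PAE = T − C, where each is the time for counts to rise 1 log10 above the count right after drug removal, for treated (T) and untreated control (C) cultures.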

Test [11] has as its system Staphylococcus aureus. The test is described as follows: Post antibiotic effect on vancomycin-resistant Staphylococcus aureus MI after 0.5 hrs. Type of test: functional, organism-based. The procedure, abridged: as §3
For test [12], the system named is Staphylococcus aureus. The test can be described thus: Post antibiotic effect on Staphylococcus aureus Mu3 after 0.5 hrs. Type of test: functional, organism-based. A digest of the protocol:
(§4)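 Exposure for 0.5 h at 1×, 2× and 4× MIC, then rapid drug removal by washing, dilution, filtration or inactivation. PAE = T − C: time for treated culture to rise 1 log₁₀ CFU/ml after removal, minus the same for an untreated control. Reported as average ± standard deviation.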

Test [13] has as its system Staphylococcus aureus. The test is described as follows: Post antibiotic effect on Staphylococcus aureus Mu50 after 0.5 hrs. Type of test: functional, organism-based. A digest of the protocol: as §4
Test [14] relates to Staphylococcus aureus. The test is described as follows: Bactericidal killing activity of vancomycin-intermediate Staphylococcus aureus at 10 times MIC by time kill curve analysis. Type of test: functional. The procedure, abridged:
as §1

For test [15], the system named is Staphylococcus aureus. The test can be described thus: Bactericidal killing activity against Staphylococcus aureus Mu3 at 4 times MIC. Type of test: functional. A digest of the protocol: as §1
Test [16] deals with Staphylococcus aureus. The test is described as follows: Bactericidal killing activity against Staphylococcus aureus Mu3 at MIC. Type of test: functional. The procedure, abridged:
as §1

Test [17] concerns Staphylococcus aureus. The test can be described thus: Bactericidal killing activity against Staphylococcus aureus Mu3 at 0.5 times MIC. The class given is functional. A digest of the protocol: as §1
Test [18] has as its system Staphylococcus aureus. The test is described as follows: Bactericidal killing activity of vancomycin-resistant Staphylococcus aureus by time kill curve analysis. Type of test: functional, organism-based. The procedure, abridged:
as §2

Test [19] concerns Staphylococcus aureus. The test can be described thus: Bactericidal killing activity of vancomycin-intermediate Staphylococcus aureus by time kill curve analysis. The class given is functional, organism-based. A digest of the protocol:
as §1

For test [20], the system named is Staphylococcus aureus. The test is described as follows: Bactericidal killing activity of heterogenous vancomycin-intermediate Staphylococcus aureus by time kill curve analysis. Type of test: functional, organism-based. The procedure, abridged:
as §1

For test [21], the system named is Staphylococcus aureus. The test can be described thus: Bactericidal killing activity against Staphylococcus aureus Mu50 at 4 times MIC. Type of test: functional. The procedure, abridged: as §2
The test system of test [22] is Staphylococcus aureus. The test can be described thus: Bactericidal killing activity against Staphylococcus aureus Mu50 at MIC. Type of test: functional. The procedure, abridged:
as §2

In test [23] the test system is Staphylococcus aureus. The test is described as follows: Antibacterial activity against Staphylococcus aureus Mu3 assessed as bacterial density after 8 hrs by time-kill curve analysis. The class given is functional. A digest of the protocol:
as §1

Test [24] relates to Staphylococcus aureus. The test is described as follows: Antibacterial activity against Staphylococcus aureus Mu50 assessed as bacterial density after 8 hrs by time-kill curve analysis. Type of test: functional. A digest of the protocol:
as §2

The subject of test [25] is Staphylococcus aureus. The test is described as follows: Bactericidal killing activity of heterogenous vancomycin-intermediate Staphylococcus aureus at 10 times MIC by time kill curve analysis. Type of test: functional. The procedure, abridged: as §1

Consider `CC(=O)NC[C@H]1CN(c2ccc(N3CCOCC3)c(F)c2)C(=O)O1` [LINEZOLID], for which, in test [1], the MIC50 (usually an inhibitory concentration at the 50% level, which refers to growth in some studies and to a panel of isolates in others) was 1 µg/mL (≈ 2.96 µM); the MIC90 (as a rule, the lowest concentration that inhibits either 90% of growth or 90% of the strains tested, depending on the study) was found to be 2 µg/mL (≈ 5.93 µM). In [2], this molecule yielded an MBC50 of 8 µg/mL (≈ 23.7 µM) and an MBC90 of 64 µg/mL (≈ 190 µM).
The matching figures for `CCCCCCCCCC(=O)N[C@@H](Cc1c[nH]c2ccccc12)C(=O)N[C@H](CC(N)=O)C(=O)N[C@@H](CC(=O)O)C(=O)N[C@@H]1C(=O)NCC(=O)N[C@@H](CCCN)C(=O)N[C@@H](CC(=O)O)C(=O)N[C@H](C)C(=O)N[C@@H](CC(=O)O)C(=O)NCC(=O)N[C@H](CO)C(=O)N[C@@H]([C@H](C)CC(=O)O)C(=O)N[C@@H](CC(=O)c2ccccc2N)C(=O)O[C@@H]1C`: 0.5 µg/mL (≈ 0.309 µM), 1 µg/mL (≈ 0.617 µM), 0.5 µg/mL (≈ 0.309 µM) and 1 µg/mL (≈ 0.617 µM).
`CCCCCCCCNCCC[C@@H](C)[C@H]1CC[C@H]2[C@@H]3[C@H](OCCCN)CC4C[C@H](OCCCN)CC[C@]4(C)[C@H]3C[C@H](OCCCN)[C@]12C.Cl.Cl.Cl.Cl` (stereo partly drawn): the T99.9% result in test [3] is “>=24 hr”; in test [5], 8 h; in test [6] it was 4 h; in test [7], 1 h; in test [9] it was “>=24 hr”; in test [14] it was 1 h. Also, the T99.9% is 4 h in [15]; 8 h in test [16]; 24 h in test [17]; 4 h in test [21]; 8 h in test [22]; 1 h in test [25]. For the same molecule, the log10CFU/ml was -3.75 in test [4], -3.75 in test [8], -3.4 in test [23] and -3.4 in [24]. Further, the Post anitbiotic effect entry in test [10], in test [11], in [12] and in [13] was “Dose-dependent effect” in each case. In [1], this molecule gave an MIC50 of 1 µg/mL. For the same molecule, the MIC90 in test [1] is 1 µg/mL. In test [2], this molecule displayed an MBC50 of 1 µg/mL. Further, the MBC90 in test [2] was found to be 1 µg/mL. The Activity entry in test [18], in [19] and in test [20] was “Dose-dependent effect” throughout.
In [1], `CN[C@H](CC(C)C)C(=O)N[C@H]1C(=O)N[C@@H](CC(N)=O)C(=O)N[C@H]2C(=O)N[C@H]3C(=O)N[C@H](C(=O)N[C@H](C(=O)O)c4cc(O)cc(O)c4-c4cc3ccc4O)[C@H](O)c3ccc(c(Cl)c3)Oc3cc2cc(c3O[C@@H]2O[C@H](CO)[C@@H](O)[C@H](O)[C@H]2O[C@H]2C[C@](C)(N)[C@H](O)[C@H](C)O2)Oc2ccc(cc2Cl)[C@H]1O` [VANCOMYCIN] showed an MIC50 of 4 µg/mL (≈ 2.76 µM) and an MIC90 of 8 µg/mL (≈ 5.52 µM). Also, in [2], the MBC50 is 8 µg/mL (≈ 5.52 µM) and the MBC90 worked out at 8 µg/mL (≈ 5.52 µM).
In [1], `C[C@H](CCCO)[C@H]1CC[C@H]2[C@@H]3[C@H](OCCCN)CC4C[C@H](OCCCN)CC[C@]4(C)[C@H]3C[C@H](OCCCN)[C@]12C.Cl` (stereo partly drawn) showed an MIC50 of 4 µg/mL and an MIC90 of 8 µg/mL. Besides, in [2], the MBC50 was determined as 8 µg/mL and the MBC90 stood at 8 µg/mL.
